Assay results from article PMC4550085 (Chemical communications (Cambridge, England), 2015).

How the values were obtained:
[1] = system: HeLa cells; test: FACS analysis of total cellular uptake of Rho-labelled CPPs; format: cell-based; conditions: for Total cellular uptake (MFI^Rho, %): relative to Tat (100%), 5 µM Rho-labelled peptide, 2 h
Summary of the method: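 Total uptake: HeLa cells were treated for 2 h with 5 µM rhodamine-labelled peptide and analysed by FACS with excitation at 561 nm. MFI was background-subtracted. Values are relative to the Tat conjugate (100%) and are mean ± SD of three independent experiments.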

[2] = system: HeLa cells; test: FACS analysis of cytosolic delivery of NF-labelled CPPs; format: cell-based; conditions: 2 h; for Cytosolic delivery (MFI^NF, %): relative to Tat (100%), 5 µM NF-labelled peptide; for cytosolic delivery efficiency relative to Tat: 5 µM NF-labelled peptides
Summary of the method: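 HeLa cells were exposed for 2 h to 5 µM naphthofluorescein-labelled peptide and analysed by FACS with excitation at 633 nm. Background fluorescence was subtracted from the mean fluorescence intensity (MFI). Values are relative to the Tat conjugate (100%) and are mean ± SD of three independent experiments.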

[3] = system: HeLa cells; test: Endosomal escape efficiency calculated from NF and Rho MFI; format: cell-based; conditions: for Endosomal escape efficiency (γ, %): relative to Tat (100%), calculated from MFI^NF/MFI^Rho; for endosomal escape efficiency relative to Tat: γ=(MFI NF/MFI Rho)/(MFI Tat NF/MFI Tat Rho), HeLa cells, 5 µM
[4] = system: HeLa cells; test: Live-cell confocal microscopy of labelled CPPs; format: cell-based; conditions: 5 µM for 2 h
[5] = pH titration of fluorescence intensity of the dyes and CPP-dye adducts; format: physicochemical
[6] = system: HeLa cells; test: MTT cytotoxicity assay; format: cell-based; conditions: up to 25 µM concentration
[7] = cited from earlier work
[8] = previously shown; cited from earlier work

## YGRKKRRQRRR [Tat]
[1]
  Total cellular uptake (MFI^Rho, %): 100%
[2]
  Cytosolic delivery (MFI^NF, %): 100%
[3]
  Endosomal escape efficiency (γ, %): 100%
[4]
  intracellular fluorescence pattern: diffuse fluorescence in both cytoplasmic and nuclear regions

## cyclo(FΦRRRRQ) (head to tail) [cFΦR4]
[5]; dye attached to the glutamine side chain of cFΦR4, pH titration
  pH profile of CPP-dye adduct compared with the unmodified dye: essentially identical pH profiles
[1]; 5 µM Rho-labelled peptides
  total cellular uptake relative to Tat: 2.3 fold
[2]
  cytosolic delivery efficiency relative to Tat: ~ 10 fold
  Cytosolic delivery (MFI^NF, %): 1006%
[3]
  Endosomal escape efficiency (γ, %): 433%
  endosomal escape efficiency relative to Tat: 4.3 fold
[6]
  cytotoxicity, MTT assay: Neither peptide showed any significant toxicity
[7]
  cytosolic delivery efficiency relative to Tat, pCAP-based assay: 12 fold
[8]
  cytosolic delivery efficiency relative to Tat and R9: 4–12 fold

## nonaarginine [R9]
[1]
  Total cellular uptake (MFI^Rho, %): 114%
[2]
  cytosolic delivery efficiency relative to Tat: ~ 2 fold
  Cytosolic delivery (MFI^NF, %): 197%
[3]
  Endosomal escape efficiency (γ, %): 173%
  endosomal escape efficiency relative to Tat: 1.7 fold
[4]
  intracellular fluorescence pattern: diffuse fluorescence in both cytoplasmic and nuclear regions
[7]
  cytosolic delivery efficiency relative to Tat, pCAP-based assay: 3 fold

## rhodamine
[5]; pH range of 5–10, Ex/Em 545/590 nm
  change in fluorescence intensity with pH: no significant change in fluorescence intensity
